The values that follow come from article PMC3149718 (Molecular and cellular biochemistry, 2011).

Residue numbers refer to the chain shown, from its start.

Assay [1] has as its target T1, 89-residue L-CPTI C-terminal peptide, W391A mutant (Rattus norvegicus, UniProt P32198, W391A).
T1 sequence (P32198 381-469 W391A): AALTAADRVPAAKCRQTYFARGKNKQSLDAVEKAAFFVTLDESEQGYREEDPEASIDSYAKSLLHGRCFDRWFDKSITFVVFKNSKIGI
The assay can be described thus: Direct binding of fluorescent cis-parinaroyl-CoA.

For assay [2], the target named is T2, 89-residue L-CPTI C-terminal peptide, W452A mutant (Rattus norvegicus, UniProt P32198, W452A).
T2 sequence (P32198 381-469 W452A): T1 sequence (P32198 381-469 W391A) with A11W, W72A
The assay can be described thus: Direct binding of fluorescent cis-parinaroyl-CoA.

Assay [3] deals with T3, 89-residue L-CPTI C-terminal peptide, wild-type (WT) (Rattus norvegicus, UniProt P32198).
T3 sequence (P32198 381-469): T1 sequence (P32198 381-469 W391A) with A11W
Kind of assay: FRET from CPTI aromatic amino acids to bound cis-parinaroyl-CoA. The class given is binding. In short, it runs like this:
(§1)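 Peptide (0.1 µM in PBS, pH 7.4) was titrated with cis-parinaroyl-CoA at 24°C (0–1000 nM in methods; 0–250 nM in legend), with excitation at 280 nm and a 300–450 nm scan. Spectra were background-corrected and each averaged from 5 replicates. […] Distance was obtained by the Förster equation. Values are mean ± SE, n=5.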

Assay [4] addresses T1, 89-residue L-CPTI C-terminal peptide, W391A mutant. The assay is described as above. It is filed as binding. The procedure, abridged: as §1
Assay [5] concerns the target T2, 89-residue L-CPTI C-terminal peptide, W452A mutant. Described as above. The class given is binding. In short, it runs like this: as §1
Assay [6] deals with T3, 89-residue L-CPTI C-terminal peptide, wild-type (WT). The assay can be described thus: Displacement of bound cis-parinaroyl-CoA by palmitoyl-CoA. The class given is binding. The note with it: palmitoyl-CoA 0–150nM. The procedure, abridged:
(§2)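 Purified 89-residue peptide (0.1 µM in PBS, pH 7.4) was preincubated with 50 nM cis-parinaroyl-CoA for 5 min at 24°C. It was then titrated with palmitoyl-CoA (0–150 nM stated for WT). Excitation was 310 nm and emission was read at 426 nm. Displacement was taken from the fall in fluorescence and plotted as percent change, and Ki was then calculated.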

The target of assay [7] is T1, 89-residue L-CPTI C-terminal peptide, W391A mutant. The description is as above. It is filed as binding. The note with it: mutant peptides (W391A), range given for both mutants. The procedure, abridged:
as §2

Assay [8] concerns the target T2, 89-residue L-CPTI C-terminal peptide, W452A mutant. The description is as above. The class given is binding. The settings on record: mutant peptides (W452A), range given for both mutants. In short, it runs like this: as §2
Assay [9] concerns the target T1, 89-residue L-CPTI C-terminal peptide, W391A mutant. Kind of assay: Quenching of intrinsic aromatic amino acid fluorescence by palmitoyl-CoA. The class given is binding. The settings on record: read-out: Quenching Kd, quenching of aromatic amino acid fluorescence of 0.1 µM W391A peptide.
Assay [10] addresses T2, 89-residue L-CPTI C-terminal peptide, W452A mutant. The description is as above. The class given is binding. The note with it: read-out: Quenching Kd, quenching of aromatic amino acid fluorescence of 0.1 µM W452A peptide.

For the molecule `CC/C=C/C=C\C=C/C=C/CCCCCCCC(=O)SCCNC(=O)CCNC(=O)[C@H](O)C(C)(C)COP(=O)(O)OP(=O)(O)OC[C@H]1O[C@@H](n2cnc3c(N)ncnc32)[C@H](O)[C@@H]1OP(=O)(O)O` (relative stereo) [cis-parinaroyl-CoA], the “binding affinity weaker than WT” value in assay [1] (mutant (W391A) versus WT, range given for both mutants) is listed as 5–7 fold; in assay [2] (mutant (W452A) versus WT, range given for both mutants), 5–7 fold. Further, the Kd (as a rule, the equilibrium constant for the complex coming apart) amounted to 52 ± 8 nM in [1] (read-out: Cpn-CoA Kd, W391A peptide 0.1 µM, PBS pH 7.4, 24°C, direct fluorescence); 67 ± 10 nM in assay [2] (read-out: Cpn-CoA Kd, W452A peptide 0.1 µM, PBS pH 7.4, 24°C, direct fluorescence); 35 ± 10 nM in assay [3] (read-out: Donor Emission Kd, from decrease in donor (CPTI WT) fluorescence); 88 ± 9 nM in assay [4] (read-out: Donor Emission Kd, from decrease in donor (W391A) fluorescence); 51 ± 5 nM in assay [5] (read-out: Donor Emission Kd, from decrease in donor (W452A) fluorescence). Also, the “intermolecular distance determined from the increased acceptor fluorescence” value in [3] (CPTI WT, acceptor (cis-parinaroyl-CoA) fluorescence) is reported as 38±1 Å. Also, the “Donor Emission R (intermolecular distance)” value in assay [3] (from donor (CPTI WT) quenching, Förster equation) is 28 ± 1 Å; in [4] (from donor (W391A) quenching), 23.9 ± 0.6 Å; in assay [5] (from donor (W452A) quenching) it was 24.3 ± 0.6 Å.

As for `CCCCCCCCCCCCCCCC(=O)SCCNC(=O)CCNC(=O)[C@H](O)C(C)(C)COP(=O)(O)OP(=O)(O)OC[C@H]1O[C@@H](n2cnc3c(N)ncnc32)[C@H](O)[C@@H]1OP(=O)(O)O` [palmitoyl-CoA], the “displacement of cis-parinaroyl-CoA” value in assay [6] is recorded as “approximately 70%”. Further, the cis-parinaroyl-CoA displacement in [7] and in assay [8] was 50–60% throughout. Moreover, the Kd in assay [9] was found to be 9 ± 1 nM; in assay [10], 16 ± 2 nM.
